Measurements as given in the array DNA melting data of Ke et al. (doi:10.1101/2024.01.08.574731).

Legend:
[1] = melting temperature; fluorescence melt of hairpins on a sequencing array, two-state fit, raised by 9.35 °C to match UV melts; details: sodium 0.088 M
Outline: (§1)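 To match UV melts, fitted temperatures were raised by 9.35 °C. These fits were bootstrapped two-state models that gave melting temperature and folding enthalpy, combined by inverse variance over four replicates. The input was normalised Cy3 fluorescence of library hairpins with annealed Cy3 and quencher oligos on a sequenced MiSeq flow cell, imaged in 50 mM Na-HEPES pH 8.0, 25 mM NaCl in 2.5 °C steps up to 60 °C.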

[2] = folding enthalpy; higher = less favourable; fluorescence melt of hairpins on a sequencing array, two-state fit; details: sodium 0.088 M
Outline: as §1

Question: Which Tm [1] does the source give for GGACGAGGAAACTCGCCC ((.((((....)))).)) here?
Answer: 51.7 °C

Question: What about the folding enthalpy [2] of the same sequence?
Answer: -23.3 kcal/mol

Question: With GGACGCACGAAAGTGTCC (((..(((....)))))) as the sequence, how does the Tm [1] read?
Answer: 47 °C

Question: What about the folding enthalpy [2] of the same sequence?
Answer: -21.4 kcal/mol

Question: With GGACGCCGAAAGGCTCC (((.(((....)))))) as the sequence, how does the Tm [1] read?
Answer: 54.3 °C

Question: What about the folding enthalpy [2] of the same sequence?
Answer: -19.7 kcal/mol

Question: What does the source list for GGACGCCGAAAGGCTTCC (((.(((....))).)))?
Answer: Tm [1]: 53.8 °C; folding enthalpy [2]: -23.4 kcal/mol

Question: For GGACGCGAAAGCGGATCC ((((((....)))..))), which Tm [1] is on record?
Answer: 47.5 °C

Question: What about the folding enthalpy [2] of the same sequence?
Answer: -12.3 kcal/mol

Question: Which Tm [1] does the source give for GGACGCGAAAGCGGCTCC ((((((....)))..))) here?
Answer: 58 °C

Question: And the folding enthalpy [2]?
Answer: -8.87 kcal/mol

Question: With GGACGGAAACGTCC (((((....))))) as the sequence, how does the Tm [1] read?
Answer: 66.4 °C

Question: And the folding enthalpy [2]?
Answer: -31.9 kcal/mol

Question: Which Tm [1] does the source give for GGACGGACGAAAGTCTCC (((..(((....)))))) here?
Answer: 30.5 °C

Question: What about the folding enthalpy [2] of the same sequence?
Answer: -13.2 kcal/mol

Question: Which Tm [1] does the source give for GGACGGGGAAACCCATCC (((.(((....))).))) here?
Answer: 41.7 °C

Question: What about the folding enthalpy [2] of the same sequence?
Answer: -27.6 kcal/mol

Question: What does the source list for GGACGGGGAAACCCGTTC (.(((((....))))).)?
Answer: Tm [1]: 56.1 °C; folding enthalpy [2]: -21.4 kcal/mol

Question: For GGACGTCGAAAGACTCC (((.(((....)))))), which Tm [1] is on record?
Answer: 51.2 °C

Question: And the folding enthalpy [2]?
Answer: -23.8 kcal/mol

Question: Which Tm [1] does the source give for GGACGTGGAAACGCGTCC (((((.(....).))))) here?
Answer: 61.9 °C

Question: And the folding enthalpy [2]?
Answer: -45.2 kcal/mol

Question: For GGACGTGGAAACGTGTCC ((((..(....)..)))), which Tm [1] is on record?
Answer: 44.3 °C

Question: What about the folding enthalpy [2] of the same sequence?
Answer: -19.9 kcal/mol

Question: With GGACTAGGAAACTGGTCC ((((.((....)).)))) as the sequence, how does the Tm [1] read?
Answer: 50.9 °C

Question: And the folding enthalpy [2]?
Answer: -41.6 kcal/mol

Question: For GGACTCCCGAAAGGGTCC (((..(((....)))))), which Tm [1] is on record?
Answer: 45.3 °C

Question: What about the folding enthalpy [2] of the same sequence?
Answer: -16.8 kcal/mol

Question: For GGACTCCGAAAGGATTCC (((.(((....))).))), which Tm [1] is on record?
Answer: 47 °C

Question: And the folding enthalpy [2]?
Answer: -30.2 kcal/mol

Question: Which Tm [1] does the source give for GGACTCGAAAGAGAATCC ((((((....)))..))) here?
Answer: 28.8 °C

Question: And the folding enthalpy [2]?
Answer: -12.6 kcal/mol

Question: With GGACTCGAAAGAGCTCC ((((((....))).))) as the sequence, how does the Tm [1] read?
Answer: 45 °C

Question: And the folding enthalpy [2]?
Answer: -26 kcal/mol

Question: For GGACTCGAAAGAGGGTCC ((((((....)))..))), which Tm [1] is on record?
Answer: 43.9 °C

Question: And the folding enthalpy [2]?
Answer: -21 kcal/mol

Question: For GGACTCGAAAGAGTGTCC ((((((....)))..))), which Tm [1] is on record?
Answer: 40.7 °C

Question: What about the folding enthalpy [2] of the same sequence?
Answer: -16.9 kcal/mol

Question: For GGACTCGGAAACGAGCCC ((.((((....)))).)), which Tm [1] is on record?
Answer: 53.5 °C

Question: And the folding enthalpy [2]?
Answer: -34.7 kcal/mol

Question: Which results are given for GGACTCTCGAAAGAGTCC (((..(((....))))))?
Answer: Tm [1]: 60.9 °C; folding enthalpy [2]: -42.7 kcal/mol

Question: Which Tm [1] does the source give for GGACTGCGAAAGCACTCC (((.(((....))).))) here?
Answer: 38.9 °C

Question: What about the folding enthalpy [2] of the same sequence?
Answer: -8.91 kcal/mol

Question: Which results are given for GGACTTCCGAAAGGATCC (((..(((....))))))?
Answer: Tm [1]: 29.1 °C; folding enthalpy [2]: -12.7 kcal/mol

Question: With GGACTTGGAAACAGGTCC ((((.((....)).)))) as the sequence, how does the Tm [1] read?
Answer: 49.4 °C

Question: And the folding enthalpy [2]?
Answer: -46.5 kcal/mol

Question: With GGAGAACGAAAGTTATCC (((.(((....))).))) as the sequence, how does the Tm [1] read?
Answer: 51.6 °C

Question: What about the folding enthalpy [2] of the same sequence?
Answer: -37.2 kcal/mol

Question: What does the source list for GGAGAACGAAAGTTTTCC (((.(((....))).)))?
Answer: Tm [1]: 47.4 °C; folding enthalpy [2]: -29.2 kcal/mol

Question: For GGAGAAGCGAAAGCTTCC (((..(((....)))))), which Tm [1] is on record?
Answer: 42.7 °C

Question: And the folding enthalpy [2]?
Answer: -9.26 kcal/mol

Question: Which results are given for GGAGAAGGAAACTTCTCC (((((((....)))))))?
Answer: Tm [1]: 57.7 °C; folding enthalpy [2]: -43.1 kcal/mol

Question: With GGAGAAGGAAACTTCTTC (.(((((....))))).) as the sequence, how does the Tm [1] read?
Answer: 36.7 °C

Question: What about the folding enthalpy [2] of the same sequence?
Answer: -23.1 kcal/mol

Question: Which results are given for GGAGACACGAAAGTGTCC (((..(((....))))))?
Answer: Tm [1]: 44.1 °C; folding enthalpy [2]: -8.97 kcal/mol

Question: For GGAGACCCGAAAGGGTCC (((..(((....)))))), which Tm [1] is on record?
Answer: 47.6 °C

Question: What about the folding enthalpy [2] of the same sequence?
Answer: -7.91 kcal/mol

Question: Which results are given for GGAGACCGAAAGGTATCC (((.(((....))).)))?
Answer: Tm [1]: 61.4 °C; folding enthalpy [2]: -41.4 kcal/mol

Question: Which Tm [1] does the source give for GGAGACGAAAGTCAATCC ((((((....)))..))) here?
Answer: 31 °C

Question: And the folding enthalpy [2]?
Answer: -15.1 kcal/mol

Question: Which Tm [1] does the source give for GGAGACGAAAGTCACTCC ((((((....)))..))) here?
Answer: 37.6 °C

Question: And the folding enthalpy [2]?
Answer: -13.3 kcal/mol

Question: For GGAGACGAAAGTCATTCC ((((((....)))..))), which Tm [1] is on record?
Answer: 29.6 °C

Question: What about the folding enthalpy [2] of the same sequence?
Answer: -12 kcal/mol

Question: For GGAGACGAAAGTCGATCC ((((((....)))..))), which Tm [1] is on record?
Answer: 44 °C

Question: And the folding enthalpy [2]?
Answer: -13 kcal/mol

Question: Which Tm [1] does the source give for GGAGACGCGAAAGCGTCC (((..(((....)))))) here?
Answer: 45.3 °C

Question: What about the folding enthalpy [2] of the same sequence?
Answer: -7.09 kcal/mol

Question: With GGAGACGGAAACGCCTCC ((((.((....)).)))) as the sequence, how does the Tm [1] read?
Answer: 51.4 °C

Question: And the folding enthalpy [2]?
Answer: -48.4 kcal/mol

Question: For GGAGACGGAAACGTCTTC (.(((((....))))).), which Tm [1] is on record?
Answer: 50.7 °C

Question: And the folding enthalpy [2]?
Answer: -17.4 kcal/mol

Question: Which results are given for GGAGATACGAAAGTATCC (((..(((....))))))?
Answer: Tm [1]: 40.9 °C; folding enthalpy [2]: -12.7 kcal/mol

Question: For GGAGATCCGAAAGGATCC (((..(((....)))))), which Tm [1] is on record?
Answer: 42 °C

Question: And the folding enthalpy [2]?
Answer: -9.31 kcal/mol

Question: Which results are given for GGAGATCGAAAGATGTCC (((.(((....))).)))?
Answer: Tm [1]: 50.4 °C; folding enthalpy [2]: -29.5 kcal/mol

Question: For GGAGCACGAAAGTGATCC (((.(((....))).))), which Tm [1] is on record?
Answer: 66.2 °C

Question: And the folding enthalpy [2]?
Answer: -38.3 kcal/mol

Question: Which Tm [1] does the source give for GGAGCACGAAAGTGTCC (((.(((....)))))) here?
Answer: 48.5 °C

Question: What about the folding enthalpy [2] of the same sequence?
Answer: -16.4 kcal/mol
